Series [1] deals with MIA PaCa-2. Nature of the series: Inhibition of colony formation in human MIA PaCa-2 cells at 0.4 to 0.8 uM measured after 7 to 9 days in presence of ferroptosis inhibitor ferrostatin-1 by crystal violet staining based assay. The note with it: dose microM 0.4-0.8, time day 7-9. The class given is functional, cell-based. The gist of the method:
(§1)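 Cells seeded overnight in 96-well plates at 300 cells/well (MIA PaCa-2) or 600 cells/well (BxPC-3), in RPMI 1640 with 10% FBS. Inhibitor added 1 h before compound, then continuous exposure for 7–9 days until control wells were 80–90% confluent. Stained with 0.05% crystal violet for 30 min, imaged after overnight drying and quantified.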

Series [2] concerns MIA PaCa-2. Nature of the series: Synergistic inhibition of colony formation in human MIA PaCa-2 cells at 0.25 uM measured after 24 hrs in presence of As2O3 by crystal violet staining based assay. Type of series: functional, cell-based. The gist of the method: (§2)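 Colony formation in 96-well plates seeded at 300 (MIA PaCa-2) or 600 (PANC-1) cells/well. Napabucasin, As2O3 or olaparib added 1 h before test compound; drugs on cells 24 h. Plates kept until controls were 80–90% confluent (7–9 days), then stained with 0.05% crystal violet and quantified. Synergy scored by HSA and Bliss models.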

Series [3] relates to PANC-1. Nature of the series: Synergistic inhibition of colony formation in human PANC-1 cells at 0.125 to 0.5 uM measured after 24 hrs in presence of napabucasin by crystal violet staining based assay. The class given is functional, cell-based. To be noted: dose microM 0.125-0.5, time 24.0 hrs. The gist of the method: as §2
Series [4] relates to MIA PaCa-2. Kind of series: Down regulation of PNPT1 expression in human MIA PaCa-2 cells at 1.2 uM measured after 24 hrs by proteomics analysis. The class given is functional, cell-based. The procedure, abridged:
(§3)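 MIA PaCa-2 cells were treated with 1.2 μM compound or DMSO for 24 h and lysed in RIPA buffer. 75 μg protein per sample was run in duplicate by TMT10plex-labelled proteomics. Abundance ratio was taken as treatment over control. Changes of at least 1.5-fold at FDR < 0.05 were scored.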

Series [5] relates to MIA PaCa-2. Kind of series: Down regulation of LRPPRC gene expression in human MIA PaCa-2 cells at 3 times IC50 measured after 4 hrs by Trizol reagent based Bru labelling based gene sequence analysis. Type of series: functional, cell-based. The procedure, abridged:
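Bru-seq: 2 × 10⁶ cells were seeded in duplicate and treated at 3 × IC50 for 4 h. Bromouridine (2 mM final) was added for the last 30 min at 37 °C. Total RNA was extracted in TRIzol. BrU-labelled RNA was captured with anti-BrdU magnetic beads, made into cDNA libraries and deep-sequenced.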

Series [6] deals with PANC-1. Nature of the series: Synergistic inhibition of colony formation in human PANC-1 cells at 0.25 to 0.5 uM measured after 24 hrs in presence of olaparib by crystal violet staining based assay. The class given is functional, cell-based. The note with it: dose microM 0.25-0.5, time 24.0 hrs. The gist of the method:
as §2

The subject of series [7] is MIA PaCa-2. Kind of series: Induction of reactive oxygen species in human MIA PaCa-2 cells at 10 uM measured after 1 hr by CM-H2DCFDA dye based fluorescence assay. Type of series: functional, cell-based. The procedure, abridged: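 1.8 × 10⁴ cells per well were attached overnight, then loaded with 10 μM CM-H2DCFDA in HBSS for 40 min at 37 °C and washed. Compounds were added in HBSS. Fluorescence was read at Ex 483 / Em 530 nm. TBHP was the positive control. NAC at 3 mM was used where stated.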

For series [8], the system named is MIA PaCa-2. Kind of series: Down regulation of LRPPRC expression in human MIA PaCa-2 cells at 3 times IC50 measured after 4 hrs by proteomics analysis. Type of series: functional, cell-based.
Series [9] concerns MIA PaCa-2. Nature of the series: Down regulation of LRPPRC expression in human MIA PaCa-2 cells at 3 times IC50 measured after 4 hrs in presence of NAC by proteomics analysis. The class given is functional, cell-based.
Series [10] in a line: Half life in mouse liver microsomes at 10 uM in presence of NADPH by LC-MS/MS analysis. The note with it: liver microsomes. Type of series: ADME, Microsome. The procedure, abridged: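 Compound (10 μM working solution in 0.1 M phosphate buffer with 3.3 mM MgCl₂) was incubated with mouse liver microsomes and NADPH. Verapamil served as reference. Samples were taken at 0, 5, 10, 15, 30, 45 and 60 min and centrifuged at 3500 g. Supernatant was run by LC-MS/MS. t1/2 came from the slope of ln(peak area ratio) against time.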
A general note: Liver microsomes are vesicles of endoplasmic reticulum, rich in cytochrome P450 enzymes.

Series [11] deals with MIA PaCa-2. Kind of series: Inhibition of colony formation in human MIA PaCa-2 cells at 0.4 to 0.8 uM measured after 7 to 9 days in presence of iron chelator deferasirox by crystal violet staining based assay. The note with it: dose microM 0.4-0.8, time day 7-9. Type of series: functional, cell-based. The gist of the method:
as §1

Series [12] is described as follows: Toxicity in CD-1 mouse assessed as death at 10 mg/kg, iv. The note with it: in vivo. Type of series: organism-based. The procedure, abridged:
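CD-1 mice given a single IV injection at 10 mg/kg, three mice per group. Blood was drawn into heparinized pipettes at 0.5, 2, 4 and 7 h for plasma LC-MS/MS. Deaths were noted over the course of the study.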

A short description of series [13]: Drug metabolism in mouse plasma assessed as 6-[4-[(2R)-2-hydroxy-4-methyl-piperazin-1-yl]anilino]quinazoline-5,8-dione formation at 500 uM measured after 0.5 hrs by LC-MS/MS analysis. Type of series: ADME, cell-free. The procedure, abridged:
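Compound (500 μM DMSO stock, 1 μL per 500 μL) was incubated in pooled mouse plasma. Samples were taken at 0.5 h and metabolites identified by LC-MS/MS.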

Series [14] has as its system PANC-1. Kind of series: Down regulation of PNPT1 expression in human PANC-1 cells at 3 times IC50 measured after 1 to 24 hrs by proteomics analysis. Type of series: functional, cell-based. The note with it: time hrs 1-24.
In series [15] the test system is MIA PaCa-2. Kind of series: Down regulation of LRPPRC expression in human MIA PaCa-2 cells at 1.2 uM measured after 24 hrs by proteomics analysis. Type of series: functional, cell-based. The gist of the method:
as §3

For series [16], the target named is Signal transducer and activator of transcription 3 (Homo sapiens) (UniProt P40763). Kind of series: Inhibition of STAT3 phosphorylation in human MIA PaCa-2 cells at 1 to 1.5 uM measured after 4 hrs by Western blot analysis. The class given is cell-based. To be noted: dose microM 1-1.5, time 4.0 hrs. The procedure, abridged: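 Cells were treated 4 h at the stated concentrations and lysed in RIPA with protease and phosphatase inhibitors. 25 μg protein was resolved on 10% SDS gels, transferred to PVDF and probed for STAT3, pSTAT3, pH2AX and GAPDH. Detection used fluorescent secondary antibodies, with normalisation to loading control.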
(Immunoblotting shows a protein as a band on a membrane.)

A word on the half-life: it is the time in which the quantity being followed falls by half.

The source made the active and inactive calls. The rule behind the calls is not given here. Bounds are passed on as bounds.

Signal transducer and activator of transcription 3 (Homo sapiens), sequence (P40763 whole entry): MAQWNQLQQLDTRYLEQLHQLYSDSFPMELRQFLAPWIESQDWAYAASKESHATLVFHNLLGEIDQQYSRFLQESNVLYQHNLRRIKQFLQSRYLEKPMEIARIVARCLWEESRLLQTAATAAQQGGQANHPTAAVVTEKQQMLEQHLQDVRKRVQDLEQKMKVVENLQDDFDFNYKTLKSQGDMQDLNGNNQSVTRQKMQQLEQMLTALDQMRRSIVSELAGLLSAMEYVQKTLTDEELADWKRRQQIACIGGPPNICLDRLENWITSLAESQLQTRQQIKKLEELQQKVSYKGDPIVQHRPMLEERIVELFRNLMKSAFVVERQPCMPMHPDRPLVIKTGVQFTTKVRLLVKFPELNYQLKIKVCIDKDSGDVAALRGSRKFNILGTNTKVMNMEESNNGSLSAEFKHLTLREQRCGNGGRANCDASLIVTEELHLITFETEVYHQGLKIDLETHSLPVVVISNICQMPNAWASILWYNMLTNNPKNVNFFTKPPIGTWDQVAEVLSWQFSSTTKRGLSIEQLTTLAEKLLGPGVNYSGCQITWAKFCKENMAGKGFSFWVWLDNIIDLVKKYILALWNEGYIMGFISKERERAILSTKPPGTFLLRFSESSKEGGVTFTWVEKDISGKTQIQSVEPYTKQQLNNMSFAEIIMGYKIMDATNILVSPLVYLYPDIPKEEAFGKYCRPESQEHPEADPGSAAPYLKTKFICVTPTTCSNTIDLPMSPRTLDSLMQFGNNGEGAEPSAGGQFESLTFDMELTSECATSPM

Regarding `CN1CCN(c2ccc(NC3=CC(=O)c4ncncc4C3=O)cc2)CC1`, the inhibition result in series [1], in [2], in series [3], in series [6] and in series [16] was “Active” each time. For the same compound, the result in [4], in [5], in series [7], in [8], in [9] and in series [15] was Active. Further, the half-life at 10 µM in [10] was more than 1 h. Moreover, in [11], the inhibition entry is “inactive”. Moreover, the Activity result in series [12] was “Toxic”. The Drug metabolism entry in [13] is on record as “Metabolite_Detected”. Further, in series [14], the outcome was inactive.

The record behind these values is ChEMBL document CHEMBL4725371, “A Novel Redox Modulator Induces a GPX4-Mediated Cell Death That Is Dependent on Iron and Reactive Oxygen Species” (J Med Chem, 2020).
